These results are taken from ChEMBL document CHEMBL2057149 (J Med Chem, 2012).

One series deals with T1, Heparanase (Homo sapiens, UniProt Q9Y251).
T1 sequence (Q9Y251 whole entry): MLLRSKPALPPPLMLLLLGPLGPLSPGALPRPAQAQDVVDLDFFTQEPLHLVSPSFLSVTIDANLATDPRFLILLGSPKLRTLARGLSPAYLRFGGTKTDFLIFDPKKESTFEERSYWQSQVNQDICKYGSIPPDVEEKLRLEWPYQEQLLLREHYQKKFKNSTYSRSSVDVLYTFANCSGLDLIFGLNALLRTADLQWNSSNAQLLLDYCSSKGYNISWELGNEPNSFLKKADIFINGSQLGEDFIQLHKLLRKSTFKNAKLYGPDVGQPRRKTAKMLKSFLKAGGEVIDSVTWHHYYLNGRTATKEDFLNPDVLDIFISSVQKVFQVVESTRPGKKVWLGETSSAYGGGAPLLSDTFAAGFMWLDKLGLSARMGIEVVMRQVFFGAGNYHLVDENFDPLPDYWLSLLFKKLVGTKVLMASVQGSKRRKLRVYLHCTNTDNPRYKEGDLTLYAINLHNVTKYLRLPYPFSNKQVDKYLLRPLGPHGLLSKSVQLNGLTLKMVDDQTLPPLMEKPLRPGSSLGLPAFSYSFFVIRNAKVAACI
Kind of series: Inhibition of human recombinant heparanase after 2 to 24 hrs by WST1 dye based fondaparinux assay. In general terms: Tetrazolium dyes change colour on reduction, which living cells bring about.

Series [1] deals with Fibroblast growth factor 2 (Homo sapiens, UniProt P09038). Kind of series: Binding affinity to FGF-2 by surface plasmon resonance assay. In a few lines: (§1)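 Solution-affinity SPR on heparin-coated CM4 chips. FGF-1 measured in HBS-EP (10 mM HEPES pH 7.4, 150 mM NaCl, 3.0 mM EDTA, 0.005% polysorbate 20); FGF-2 measured in HBS-EP with 300 mM NaCl. Kd is the average of at least duplicate measurements ± SD.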
For orientation: In SPR one partner is held on a chip, and binding of the other changes the refractive index at the surface.

Series [2] has as its system HUVEC. The series can be described thus: Antiangiogenic activity in FGF2-stimulated HUVEC cells after 72 hrs by CellTiter assay. In kind it is functional, cell-based. The following applies: Homo sapiens.
For series [3], the system named is Plasma. Kind of series: Anticoagulant activity in pooled human plasma assessed as activated partial thromboplastin time at 0.1 mg/ml. In kind it is ADME, cell-free. Summed up:
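APTT of pooled normal human plasma measured with compound at 0–100 μg/mL in PBS on a ball coagulameter, using unfractionated heparin as the reference. Normal range 26–36 s; coefficient of variation 2% at 36 s and 5–7% at 90 s or above. Values are the mean of two determinations.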

For a further series, the system named is Aorta. The series can be described thus: Antiangiogenic activity in Sprague-Dawley rat aorta assessed as inhibition of tube formation dosed daily at 10 uM measured up to 8 days by matrigel assay. The class given is functional. In a few lines:
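Aortas from 6–10-week Sprague–Dawley rats were cut into 1 mm rings, bisected and embedded in Matrigel. Cultured in EBM-2 with 2% FCS and supplements except heparin, without exogenous growth factors. Compound was usually given at two concentrations within 1–50 μM from 10 mM PBS stocks, replenished every 48 h. Microvessels were scored 0–5 up to 8 days by two independent investigators.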

Series [4] deals with Fibroblast growth factor 1 (Homo sapiens, UniProt P05230). The series can be described thus: Binding affinity to FGF-1 by surface plasmon resonance assay. Summed up: as §1
Series [5] concerns HMVEC. Kind of series: Antiangiogenic activity in FGF1-stimulated HMVEC cells after 72 hrs by CellTiter assay. The class given is functional, cell-based. To be noted: Homo sapiens.
Series [6] relates to HMVEC. The series can be described thus: Antiangiogenic activity in VEGF-stimulated HMVEC cells after 72 hrs by CellTiter assay. The following applies: Homo sapiens. The class given is functional, cell-based.
The subject of series [7] is HUVEC. The series can be described thus: Antiangiogenic activity in FGF1-stimulated HUVEC cells after 72 hrs by CellTiter assay. The class given is functional, cell-based. To be noted: Homo sapiens.
In series [8] the test system is HMVEC. Kind of series: Antiangiogenic activity in FGF2-stimulated HMVEC cells after 72 hrs by CellTiter assay. In kind it is functional, cell-based. To be noted: Homo sapiens.
Series [9] addresses Vascular endothelial growth factor A (Homo sapiens) (UniProt P15692). The series can be described thus: Binding affinity to VEGF by surface plasmon resonance assay.
Series [10] relates to Plasma. The series can be described thus: Anticoagulant activity in pooled human plasma assessed as prolongation of the recalcification time at 0.1 mg/ml by Heptest assay. The class given is ADME, cell-free. Summed up: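 Heptest clotting time in pooled normal human plasma; normal range 13–20 s. Values are the mean of two determinations.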
In series [11] the test system is HUVEC. Kind of series: Antiangiogenic activity in VEGF-stimulated HUVEC cells after 72 hrs by CellTiter assay. In kind it is functional, cell-based. The following applies: Homo sapiens.
The subject of series [12] is HUVEC. Kind of series: Antiangiogenic activity in HUVEC cells assessed as inhibition of tube formation at 10 uM after 18 hrs by matrigel assay. In kind it is functional. The following applies: Homo sapiens. Summed up: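 HUVECs (passage 4 or 5, 70–80% confluent) suspended at 4 × 10⁵/mL in EGM2 with all supplements except heparin, mixed 1:1 with compound (final 10, 50 or 100 μM) in triplicate. Plated on growth factor-reduced Matrigel for 18 h. Branching nodes joining ≥3 tubules counted manually by phase-contrast microscopy. Reported as % inhibition versus untreated cells.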

One may read the Ki as the equilibrium dissociation constant of an inhibitor or competing ligand from its target. The Kd is the constant that tells how readily two partners part at equilibrium. Higher therefore signals a looser complex. The term IC50 denotes the concentration needed to halve the response being measured. Lower therefore signals higher potency. For orientation: inhibition means the relative decrease from the control value, in per cent.

Activity calls are given as the source filed them. The calls are words filed in the database; no cut-off is given here. A value given as a limit tells only on which side of the number the result lay.

Sequence of Fibroblast growth factor 2 (P09038 143-288 limits assumed): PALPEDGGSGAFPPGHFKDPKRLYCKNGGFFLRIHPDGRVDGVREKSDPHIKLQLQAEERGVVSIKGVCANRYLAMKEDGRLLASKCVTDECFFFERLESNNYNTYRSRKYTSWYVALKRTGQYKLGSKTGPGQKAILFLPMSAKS
Sequence of Fibroblast growth factor 1 (P05230 whole entry): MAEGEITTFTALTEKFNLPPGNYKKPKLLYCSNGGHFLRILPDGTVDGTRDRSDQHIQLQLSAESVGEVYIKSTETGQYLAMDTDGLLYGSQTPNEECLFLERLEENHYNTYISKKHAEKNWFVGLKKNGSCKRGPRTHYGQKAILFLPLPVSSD

`CC(C)CCC[C@@H](C)[C@H]1CC[C@H]2[C@@H]3CC[C@H]4C[C@@H](OCc5cn([C@@H]6O[C@H](COS(=O)(=O)[O-])[C@@H](O[C@H]7O[C@H](COS(=O)(=O)[O-])[C@@H](O[C@H]8O[C@H](COS(=O)(=O)[O-])[C@@H](O[C@H]9O[C@H](COS(=O)(=O)[O-])[C@@H](OS(=O)(=O)[O-])[C@H](OS(=O)(=O)[O-])[C@H]9OS(=O)(=O)[O-])[C@H](OS(=O)(=O)[O-])[C@H]8OS(=O)(=O)[O-])[C@H](OS(=O)(=O)[O-])[C@H]7OS(=O)(=O)[O-])[C@H](OS(=O)(=O)[O-])[C@H]6OS(=O)(=O)[O-])nn5)CC[C@]4(C)[C@H]3CC[C@]12C.[Na+].[Na+].[Na+].[Na+].[Na+].[Na+].[Na+].[Na+].[Na+].[Na+].[Na+].[Na+].[Na+]`: the Ki on Heparanase amounted to 3.7 nM. In addition, the results for the Kd in series [1], in series [4] and in series [9] were 390 nM, 9.7 nM and 95 nM, respectively. The figures for the IC50 with HUVEC [2], with HUVEC [7] and in the series on HUVEC [11] were 640 nM, 2300 nM and 2200 nM, respectively. In addition, in the series on Plasma [3], the APTT was 104 s. In the series with Aorta, the “inhibition (INH)” value was >80%. Moreover, the result in the series on HMVEC [5], in the series on HMVEC [6] and with HMVEC [8] was Active. For the same compound, the Time with Plasma [10] stood at 45.5 s.
As to `CCCCCCCCCCCCCCCCCC(=O)NCCCO[C@H]1O[C@H](COS(=O)(=O)[O-])[C@@H](OS(=O)(=O)[O-])[C@H](OS(=O)(=O)[O-])[C@@H]1O[C@H]1O[C@H](COS(=O)(=O)[O-])[C@@H](OS(=O)(=O)[O-])[C@H](O[C@H]2O[C@H](COS(=O)(=O)[O-])[C@@H](OS(=O)(=O)[O-])[C@H](O[C@H]3O[C@H](COS(=O)(=O)[O-])[C@@H](OS(=O)(=O)[O-])[C@H](OS(=O)(=O)[O-])[C@@H]3OS(=O)(=O)[O-])[C@@H]2OS(=O)(=O)[O-])[C@@H]1OS(=O)(=O)[O-].[Na+].[Na+].[Na+].[Na+].[Na+].[Na+].[Na+].[Na+].[Na+].[Na+].[Na+].[Na+].[Na+]`, the Ki on Heparanase was 6 nM. Further, the Kd is 108 nM in series [1], 0.44 nM in series [4] and 40 nM in [9]. Further, the results for the IC50 with HUVEC [2], in the series with HUVEC [7] and in the series on HUVEC [11] were 700 nM, 1540 nM and 600 nM, respectively. For the same compound, the inhibition at 10 µM with HUVEC [12] was > 80%. In addition, in the series on Plasma [3], the APTT stood at 68.1 s. The result with HMVEC [5], in the series with HMVEC [6] and in the series on HMVEC [8] was Active. For the same compound, in the series with Plasma [10], the Time was 24.5 s.
As for `CCCCCCCCCCCCCCCCCC(=O)NCCCO[C@@H]1O[C@H](COS(=O)(=O)[O-])[C@@H](O[C@H]2O[C@H](COS(=O)(=O)[O-])[C@@H](O[C@H]3O[C@H](COS(=O)(=O)[O-])[C@@H](O[C@H]4O[C@H](COS(=O)(=O)[O-])[C@@H](OS(=O)(=O)[O-])[C@H](OS(=O)(=O)[O-])[C@H]4OS(=O)(=O)[O-])[C@H](OS(=O)(=O)[O-])[C@H]3OS(=O)(=O)[O-])[C@H](OS(=O)(=O)[O-])[C@H]2OS(=O)(=O)[O-])[C@H](OS(=O)(=O)[O-])[C@H]1OS(=O)(=O)[O-].[Na+].[Na+].[Na+].[Na+].[Na+].[Na+].[Na+].[Na+].[Na+].[Na+].[Na+].[Na+].[Na+]`, the IC50 in the series on HUVEC [2] amounted to 800 nM. Also, the inhibition at 10 µM with HUVEC [12] was > 80%. Moreover, in the series on Plasma [3], the APTT stood at 65.8 s. In addition, the outcome with HMVEC [5], in the series on HMVEC [6] and in the series with HMVEC [8] was Active. The same compound showed a Kd in series [9] of 14 nM. Moreover, the Time in the series with Plasma [10] amounted to 32.2 s.
